Compound activity from PubChem.
PERK inh = human PERK inhibition, primary cell-based screen. Q9NZJ5. 220,000 compounds, 0.17% hits. CHO PERK-DD fusion, SEAP luminescence translation reporter. inhibition, % at 5.6 µM;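 active = inhibition above the mean inhibition of all tested compounds plus 3 SD, set separately per screening campaign, cut at about 2.9% in these data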;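 also: PERK kinase domain activated by AP20187 dimerizer at 100 nM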
TNAP inh no acc = inhibitors of human TNAP without phosphate acceptor; P05186; purified TNAP, CDP-star luminescence, 30 min; inhibition, % at 20 µM; 200,000 compounds, 0.26% hits; AID 1012;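 active = tissue-nonspecific alkaline phosphatase inhibition above about 50% at 20 µM in the single-dose screen, limit read from the data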
TNAP inh hi DEA = blocks human TNAP under high phosphate acceptor concentration | inhibition, % at 20 µM | purified TNAP, CDP-star luminescence, 1 M DEA | 200,000 compounds, 0.03% hits | P05186;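 active = over 50% inhibition of tissue-nonspecific alkaline phosphatase at 20 µM in the single-dose screen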
p97 ATPase inh = inhibitors of human p97 ATPase; P55072; recombinant p97 ATPase, Kinase-Glo ATP luminescence, 3 h; inhibition, % at 8 µM; 220,000 compounds, 0.42% hits; AID 1481; in the data active = inhibition above about 15%
Target sequence (P55072 whole entry, looked up): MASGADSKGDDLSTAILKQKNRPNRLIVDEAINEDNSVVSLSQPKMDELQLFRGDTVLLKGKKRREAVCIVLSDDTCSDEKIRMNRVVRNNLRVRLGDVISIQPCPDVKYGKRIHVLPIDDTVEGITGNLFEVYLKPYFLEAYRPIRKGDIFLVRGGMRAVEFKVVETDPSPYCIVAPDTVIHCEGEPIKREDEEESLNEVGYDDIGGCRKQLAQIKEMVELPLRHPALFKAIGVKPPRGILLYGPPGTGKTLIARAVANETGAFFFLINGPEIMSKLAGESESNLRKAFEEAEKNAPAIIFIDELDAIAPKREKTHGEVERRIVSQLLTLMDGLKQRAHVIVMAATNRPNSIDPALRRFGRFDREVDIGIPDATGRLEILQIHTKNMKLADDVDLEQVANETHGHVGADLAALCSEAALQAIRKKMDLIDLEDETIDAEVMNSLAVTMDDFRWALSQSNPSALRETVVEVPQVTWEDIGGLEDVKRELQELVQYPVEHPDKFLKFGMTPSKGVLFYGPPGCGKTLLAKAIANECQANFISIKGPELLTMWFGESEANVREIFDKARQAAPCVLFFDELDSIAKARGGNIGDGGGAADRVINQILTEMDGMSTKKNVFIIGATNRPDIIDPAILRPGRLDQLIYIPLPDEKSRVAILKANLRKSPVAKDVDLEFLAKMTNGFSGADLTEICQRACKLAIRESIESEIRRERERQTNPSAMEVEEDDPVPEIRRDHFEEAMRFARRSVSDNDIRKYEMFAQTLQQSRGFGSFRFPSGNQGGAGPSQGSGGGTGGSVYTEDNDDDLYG
TNAP act hiacc = activators of human TNAP at high phosphate acceptor concentration; P05186; purified TNAP, CDP-star luminescence, 1 M DEA, 30 min; hits give high values; 0 = EDTA background, 1 = DMSO-only activity; activation factor at 20 µM; 200,000 tested, under 10 active; AID 1136;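 active = activation factor at least 2 at 20 µM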
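Control set: EDTA negative control, DMSO positive control / Assay system: human TNAP / Quantity: TNAP 1/800 final / Evaluation: TNAP activation factor scaled between EDTA and DMSO control wells / Measured by: luminescent substrate turnover signal / Compound dosing: one dose, 20 µM / Times: 30 min enzyme reaction at room temperature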
DTT redox prof = compounds producing H2O2 with reducing agent – biochemical, NIH compound library profiling, artefact control for MLSCN library redox annotation, primary screen; DTT-dependent redox cycling H2O2, phenol red/HRP absorbance; 100% = 100 µM peroxide control, 0% = buffer; 200,000 compounds, 0.03% hits; activation, % at 10 µM;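 active = activation of at least 50% relative to the plate's high and low controls in the primary single-dose screen; inactive = activation below 50%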;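 also: compound incubated with DTT at 0.8 mM final as the reducing agent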
Numbers stand for hits; 0 = inactive; - = no result given. In the library only some 0.86% were active in any assay of this set; here they are far more common.

SMILES	PERK inh	TNAP inh no acc	TNAP inh hi DEA	p97 ATPase inh	TNAP act hiacc	DTT redox prof
Cc1ccc2sc(C)[n+](CCC(C)S(=O)(=O)[O-])c2c1 (stereo not given)	0	0	0	0	0	0
CC(=O)Nc1n[nH]c(-c2ccc(C)cc2)c1C	0	85.1	0	0	0	0
Cc1cc(C)cc(NC(=O)c2cnn(-c3ccccc3)c2C2CCNCC2)c1	0	0	0	0	0	0
CCCS(=O)(=O)N1CCN(Cc2c[nH]c3ccccc23)CC1	0	0	0	0	0	0
COc1cc(/C=N/NC(=O)c2[nH]nc3c2CCc2ccccc2-3)ccc1O	0	66	0	0	0	0
CC(C)C1=Nc2cccc3cccc(c23)N1	0	0	0	0	0	0
CCC1CC(C)(C(=O)Nc2ccc(S(N)(=O)=O)cc2)OC1=O (stereo not given)	2.9	0	0	0	0	0
CCCCn1c(SCC(=O)c2ccc(O)c(O)c2)nc2ccsc2c1=O	0	96.5	0	0	0	0
C=CCc1cccc2cc(C(=O)Nc3ccccc3C(=O)O)c(=O)oc12	0	0	0	22.2	0	0
N#CC1=C(N)Oc2n[nH]c(-c3ccccc3)c2C1c1ccncc1 (stereo not given)	0	53.0	0	0	0	0
CCOC(=O)c1cn(-c2nc(-c3ccc(Cl)cc3)cs2)c2c(F)c(N3CC(C)OC(C)C3)c(F)cc2c1=O (stereo not given)	3.2	0	0	0	0	0
COc1cccc(CN(CC2CCCO2)S(=O)(=O)c2ccc(S(=O)(=O)N(C)C)cc2)c1 (stereo not given)	0	0	0	14.7	0	0
C/C(=N/N=C1\SCC(=O)N1c1ccccc1)c1ccc(C)cc1	3.7	-	-	0	-	-
Cc1ccc(-n2ncc(C(=O)Nc3cc(Cl)ccc3C)c2C2CCNCC2)cc1C	0	0	0	0	0	0
CCCCc1nc(SCC(=O)Nc2cc(C)on2)n[nH]1	0	56.9	0	0	0	0
Cc1cccc(C)c1OCc1nnc2c3cnn(C)c3ncn12	0	74	0	0	0	0
O=C(COc1ccccc1C(=O)NCc1ccncc1)Nc1ccc(Br)cc1	0	0	0	0	0	0
C=CCSc1nc2ccccc2c(=O)[nH]1	3.0	0	0	0	0	0
CCOC(=O)c1ccc(N=c2sc(C(=O)OC)cc(=O)n2C2CC2)cc1	3.1	-	-	0	-	0
COC(=O)c1c(C)[nH]c(C(C)=O)c1C	3.0	0	0	0	0	0
CCOc1ccc(OCC)c(NC(=O)Nc2ccc3c(c2)N(C)C(=O)CS3)c1	0	0	0	0	0	0
O=C(COC(=O)Cc1n[nH]c(=O)c2ccccc12)Nc1cccc(C(F)(F)F)c1	0	0	0	0	0	0
Cc1ccc(-n2ncc3c2ncn2c(C)nnc32)cc1C	0	84	0	0	0	0
COc1ccc(C(=O)C2CCCN(C(=O)c3n[nH]c4c3CCCC4)C2)cc1OC (stereo not given)	0	60	0	0	0	0
O=C(c1ccc(N2CCCCS2(=O)=O)cc1)N1CCN(c2ccc(N3CCOCC3)nn2)CC1	3.0	0	0	0	0	0
SMILES	PERK inh	TNAP inh no acc	TNAP inh hi DEA	p97 ATPase inh	TNAP act hiacc	DTT redox prof
N#Cc1ccc(NC(=S)NCCN2CCOCC2)cc1	0	0	0	0	0	0
CN(C)c1ccnc(Oc2ccc(C(C)(C)C)cc2)c1C#N	0	0	0	0	0	0
O=C(O)CCCNc1cc(N2CCC3(CC2)OCCO3)c2noc3c2c1C(=O)c1ccccc1-3	0	0	0	0	0	0
CC1=Nc2ccccc2/C1=C/c1sc(=O)n(CC(=O)N2CCCC2)c1O	0	0	0	0	0	0
CC(C)=C1C2CCC1C(C(=O)Nc1cc(C)cc(C)c1)C2C(=O)O (stereo not given)	0	0	0	0	0	0
Cc1nnc(NC(=O)CSc2n[nH]c(-c3ccccc3)n2)s1	0	58.8	0	0	0	0
O=C(O)CCCCCn1c(SCC(=O)c2ccc(O)c(O)c2)nc2ccsc2c1=O	0	94.1	0	0	0	0
COc1ccc(C(=O)Cc2ccccc2)cc1OC	4.8	0	0	0	0	0
CCN1CCN(CC(=O)NC2CCCCC2)C(=O)C1=O	0	0	0	0	0	0
Cc1cc(C(=O)N/N=C/c2c(C)nn(-c3ccccc3)c2C)n[nH]1	0	-	-	0	-	-
